Data as given in PMC7507839 (Investigational new drugs, 2018).
“Also recorded” adds a separate entry of the source.

Legend:
c-Met [1] = conditions: read-out: IC50 towards c-Met; cited from earlier work
tyrosine kinases = conditions: cited from earlier work
[2] = tested on: patients with metastatic or locally advanced solid tumors; experiment: Phase I dose escalation: safety, DLT, MTD; assay type: in vivo
[3] = plasma pharmacokinetics in patients; assay type: in vivo, human
[4] = tested on: metastatic or locally advanced solid tumors; experiment: anti-tumor activity; assay type: in vivo, human
Summary of the method: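 Adults with histologically confirmed metastatic or locally advanced solid tumors lacking standard therapy, ECOG 0–1, received test compound twice daily from 50 mg in escalating cohorts. Cycle 1 was 14 days followed by a 1-week holiday, cycles 2–4 were 14 days, and cycles from 5 on were 28 days. RECIST 1.0 imaging at end of cycle 4, then every two cycles. All patients dosed at least once analysed.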

[5] = tested on: gastric and non-small cell lung cell lines; conditions: a number of cell lines; most pronounced in gastric and non-small cell lung cell lines; cited from earlier work
c-Met [6] = conditions: GTL-16 gastric cancer cells, cited from earlier work
c-Met [7] = conditions: A549 non-small cell lung carcinoma cell line; cited from earlier work
GTL-16 xenograft = conditions: twice-daily 100 mg/kg orally, cited from earlier work
[8] = tested on: ovarian cancer cell lines; conditions: with paclitaxel + carboplatin, multiple ovarian cancer cell lines; cited from earlier work
[9] = tested on: non-small cell lung cancer cell lines; conditions: high c-Met expressing cell lines; cited from earlier work
medullary thyroid cancer = conditions: monotherapy; cited from earlier work
[10] = Dose Level 5, 550 mg BID, Fatigue
[11] = Dose Level 6, 750 mg BID, Nausea
[12] = Dose Level 7, 1050 mg BID, Nausea
[13] = Dose Level 7, 1050 mg BID, Vomiting
[14] = Dose Level 8, 1500 mg BID, Elevated ALT
[15] = Dose Level 8, 1500 mg BID, Elevated AST
[16] = Dose Level 8, 1500 mg BID, Elevated Amylase
[17] = Dose Level 8, 1500 mg BID, Hypokalaemia

## O=C1NC(=O)[C@@H](c2cn3c4c(cccc24)CCC3)[C@@H]1c1c[nH]c2ccccc12 [tivantinib, reference compound]
c-Met [1]
  IC50: 100 nM
Tyrosine kinases
  selectivity: only binds to c-Met

## Cn1cc(-c2cnc3ccc4ccc(CS(=O)(=O)NCc5ccccn5)cc4c(=O)c3c2)cn1 [MK-8033, 1-[3-(1-methyl-1H-pyrazol-4-yl)-5-oxo-5H-benzo[4,5]cyclohepta[1,2-b]pyridin-7-yl] -N-(pyridin-2-ylmethyl)methanesulfonamide]
[2]; Dose Level 1 (n = 1), 50 mg BID, Total
  No. of Subjects with a DLT: 0
[2]; Dose Level 2 (n = 1), 100 mg BID, Total
  No. of Subjects with a DLT: 0
[2]; Dose Level 3 (n = 3), 200 mg BID, Total
  No. of Subjects with a DLT: 0
[2]; Dose Level 4 (n = 4), 400 mg BID, Total
  No. of Subjects with a DLT: 0
[2]; Dose Level 5 (n = 7), 550 mg BID, Fatigue
  No. of Subjects with a DLT: 1
[2]; Dose Level 5 (n = 7), 550 mg BID, Total
  No. of Subjects with a DLT: 1
[2]; [10]
  Number of DLTs Grade 1: 0
  Number of DLTs Grade 2: 0
  Number of DLTs Grade 3: 1
  Number of DLTs Grade 4: 0
[2]; Dose Level 6 (n = 18), 750 mg BID, Nausea
  No. of Subjects with a DLT: 1
[2]; Dose Level 6 (n = 18), 750 mg BID, Total
  No. of Subjects with a DLT: 1
[2]; [11]
  Number of DLTs Grade 1: 0
  Number of DLTs Grade 2: 1
  Number of DLTs Grade 3: 0
  Number of DLTs Grade 4: 0
[2]; Dose Level 7 (n = 6), 1050 mg BID, Nausea
  No. of Subjects with a DLT: 2
[2]; Dose Level 7 (n = 6), 1050 mg BID, Total
  No. of Subjects with a DLT: 2
[2]; Dose Level 7 (n = 6), 1050 mg BID, Vomiting
  No. of Subjects with a DLT: 2
[2]; [12]
  Number of DLTs Grade 1: 0
  Number of DLTs Grade 2: 0
  Number of DLTs Grade 3: 2
  Number of DLTs Grade 4: 0
[2]; [13]
  Number of DLTs Grade 1: 0
  Number of DLTs Grade 2: 1
  Number of DLTs Grade 3: 1
  Number of DLTs Grade 4: 0
[2]; Dose Level 8 (n = 3), 1500 mg BID, Elevated ALT
  No. of Subjects with a DLT: 1
[2]; Dose Level 8 (n = 3), 1500 mg BID, Elevated AST
  No. of Subjects with a DLT: 1
[2]; Dose Level 8 (n = 3), 1500 mg BID, Elevated Amylase
  No. of Subjects with a DLT: 1
[2]; Dose Level 8 (n = 3), 1500 mg BID, Hypokalaemia
  No. of Subjects with a DLT: 1
[2]; Dose Level 8 (n = 3), 1500 mg BID, Total
  No. of Subjects with a DLT: 2
[2]; [14]
  Number of DLTs Grade 1: 0
  Number of DLTs Grade 2: 0
  Number of DLTs Grade 3: 1
  Number of DLTs Grade 4: 0
[2]; [15]
  Number of DLTs Grade 1: 0
  Number of DLTs Grade 2: 0
  Number of DLTs Grade 3: 1
  Number of DLTs Grade 4: 0
[2]; [16]
  Number of DLTs Grade 1: 0
  Number of DLTs Grade 2: 0
  Number of DLTs Grade 3: 1
  Number of DLTs Grade 4: 0
[2]; [17]
  Number of DLTs Grade 1: 0
  Number of DLTs Grade 2: 0
  Number of DLTs Grade 3: 0
  Number of DLTs Grade 4: 1
[2]; Part C - (n = 3), 750 mg BID, Total
  No. of Subjects with a DLT: 0
[2]; determined by investigators to be unrelated to MK-8033
  patients who died during the study: Five
[2]; dose level 6, oral
  maximum tolerated dose (MTD): 750 mg BID
[2]; dose level 6, acute and chronic toxicity, TITE-CRM
  recommended phase II dose (RP2D): 750 mg BID
[2]; treatment-related, n = 46
  Alopecia, All Grades, %: 19.6%
  Anorexia, All Grades, %: 17.4%
  Decreased Hemoglobin, All Grades, %: 6.5%
  Decreased Hemoglobin, Grade ≥ 3, %: 2.2%
  Diarrhea, All Grades, %: 6.5%
  Dysgeusia, All Grades, %: 8.7%
  Dyspepsia, All Grades, %: 6.5%
  Dyspepsia, Grade ≥ 3, %: 4.3%
  Elevated ALT, All Grades, %: 17.4%
  Elevated ALT, Grade ≥ 3, %: 2.2%
  Elevated AST, All Grades, %: 10.9%
  Elevated AST, Grade ≥ 3, %: 2.2%
  Elevated Amylase, All Grades, %: 6.5%
  Elevated Amylase, Grade ≥ 3, %: 4.3%
  Elevated Creatinine, All Grades, %: 13.0%
  Elevated Lipase, All Grades, %: 6.5%
  Elevated Lipase, Grade ≥ 3, %: 4.3%
  Fatigue, All Grades, %: 28.3%
  Fatigue, Grade ≥ 3, %: 2.2%
  Headache, All Grades, %: 6.5%
  Hypokalemia, All Grades, %: 6.5%
  Hypokalemia, Grade ≥ 3, %: 2.2%
  Lymphopenia, All Grades, %: 8.7%
  Lymphopenia, Grade ≥ 3, %: 4.3%
  Nausea, All Grades, %: 21.7%
  Nausea, Grade ≥ 3, %: 4.3%
  Vomiting, All Grades, %: 13.0%
  Vomiting, Grade ≥ 3, %: 2.2%
[3]; 50 to 1500 mg BID, dose proportionality not assessable
  max concentration versus dose: appears to increase with dose
[3]; 200 to 1500 mg BID dose range, not conclusive
  Day 14/Day 1 geometric mean accumulation ratios for Cmax: 1.2 to 4.2
[3]; Part C, 770 mg BID with or without 20 mg omeprazole, two patients
  impact of co-administered omeprazole on steady state Cmax, AUC0–12h and Tmax: no effect; also recorded: does not appear to strongly impact
[3]; human, plasma, oral
  Tmax: 1 to 3 h
[4]; 95% confidence interval 42–115 days
  median progression-free survival (PFS): 57 days
[4]; at 6 weeks
  PFS rate: 80.4%
[4]; at 12 weeks
  PFS rate: 15.2%
[4]; best response
  patients with stable disease (SD), %: 18.2%
[4]; endometrioid adenocarcinoma
  patients with partial response (PR): One
[4]; human, in vivo
  patients with best response of progressive disease (PD), %: 71.7%
[4]; patient with endometrioid adenocarcinoma
  PFS of the responding patient: 846 days
c-Met [1]
  IC50: 1 nM
[5]
  IC50 for proliferation: sub-micromolar
c-Met [6]; constitutively activated c-MET
  autophosphorylation of c-Met in the C-terminal docking site: potently inhibited
c-Met [6]
  downstream signaling events such as ERK1/2 and AKT: inhibited
c-Met [7]
  HGF-induced phosphorylation of c-Met: inhibited
  phosphorylation of AKT and ERK1/2: inhibited
GTL-16 xenograft; mice
  plasma concentrations relative to IC50 for target inhibition: exceeding the IC50 for target inhibition for 24 h/day
  tolerability: well-tolerated
GTL-16 xenograft
  pathway activation and tumor growth: inhibited
Tyrosine kinases
  selectivity: target multiple tyrosine kinases
[8]
  cell growth inhibition in combination with chemotherapy: synergized
[9]
  radiosensitization: radiosensitized

## COc1cc2nccc(Oc3ccc(NC(=O)C4(C(=O)Nc5ccc(F)cc5)CC4)cc3)c2cc1OC [cabozantinib]
c-Met [1]
  IC50: 1.3 nM
Medullary thyroid cancer
  response rate: 49%
